# Experimental data: PubChem BioAssay AID493016 (Southern Research Specialized Biocontainment Screening …, 2011)
# Activity calls are given as the source filed them.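 Rule for the calls: active = compounds blocking at least half of virus-caused cell death at some tested dose; inactive = the rest.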
# System: HEp-2 RSV Long CPE inhibition, luminescence
# Assay: inhibitors of RSV-induced HEp-2 cell death – RSV Long, synthesized compounds, set 4, dose response (AID 493016)
# Method in brief: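 Assay system: HEp-2 human cells infected with respiratory syncytial virus strain Long; reagent: RSV Long, MOI 0.45; timing: six-day compound and virus exposure at 37 °C; detection: luminescence-based measurement of virus-induced cytopathic effect; repeats: triplicate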
row,SMILES,IC50
1,COc1ccccc1CNC(=O)C1CCN(S(=O)(=O)c2cccc3nonc23)CC1,3.1 µM
2,O=C(Nc1ccccc1)[C@@H]1CCCN1S(=O)(=O)c1cccc2cccnc12,> 50 µM (inactive)
3,Cc1ccc2c(c1)CCN2C(=O)[C@@H]1CCCN1S(=O)(=O)c1cccc2cccnc12,> 50 µM (inactive)
4,Cc1ccc(NC(=O)[C@@H]2CCCN2S(=O)(=O)c2cccc3cccnc23)c(C)n1,> 50 µM (inactive)
5,O=C([C@@H]1CCCN1S(=O)(=O)c1cccc2cccnc12)N1CCc2ccccc21,> 50 µM (inactive)
6,CC(C)c1ccccc1NC(=O)[C@@H]1CCCN1S(=O)(=O)c1cccc2cccnc12,10.9 µM
